Screens deposited in PubChem by Broad Institute.
Shown are actives, neighbours in structure and some others; about 2.2% of the full set was active somewhere.
CFTR F508del cor – CFTR F508del correction in bronchial cells; activity (quench increase), % at 7.58 µM; AID 720511; hit rate 0.36% among 350,000; CFBE cells, YFP halide quenching; stimulated with forskolin plus potentiator P3; % fluorescence drop versus neutral controls;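 active = mean added fluorescence quench of at least 8% versus neutral control, with both replicates also reaching 8%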;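 also: cells transiently co-express mutant CFTR-F508del with the halide-sensitive YFP; corrector assay measuring rescue of mutant channel to the surface after 24 h compound exposure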
S100A4 inh HTS – blocks human S100A4 binding to myosin IIA peptide; P26447; S100A4/TAMRA-MyoIIA peptide fluorescence polarization; inhibition, % at 10.7 µM; hit rate 0.14% among 360,000; AID 652163;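 active = mean inhibition of at least 70% across replicates, with every replicate also reaching that level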
Target sequence (P26447 whole entry, looked up): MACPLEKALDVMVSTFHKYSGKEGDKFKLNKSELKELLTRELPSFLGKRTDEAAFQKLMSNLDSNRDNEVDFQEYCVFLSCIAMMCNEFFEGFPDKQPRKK
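Material: S100A4 monomer protein / Buffer or medium: 50 mM HEPES pH 7.2, 10 mM CaCl2, 100 mM KCl / Times: 5 min incubation before reading / Benchmarks: neutral control DMSO, positive control TFP / Reagent: labelled myosin peptide probe, 5 nM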
dFosB act-1 – enhances mouse delta FosB homodimer DNA binding | P13346 | purified delta FosB, TAMRA-CDK5 oligo fluorescence polarization; percent of positive-control signal above neutral wells | activation, % at 25 µM | hit rate 0.99% among 340,000 | AID 493131;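 active = mean activation above about 17%, with every replicate also reaching it, limit read from the data, passing the limit was not always enough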
FGF22 binding – shifts melting point of recombinant human FGF22; Q9HCT0; recombinant FGF22 thermal shift, SYPRO orange fluorescence; percent of sucrose octasulfate shift, DMSO zero; activity (Tm shift, normalised), % at 9.99 µM; hit rate 1.5% among 340,000; AID 651658;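 active = mean Tm shift, scaled 0 neutral to 100 positive control, at about 1.3% or above, every replicate too, limit read from the data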
Target sequence (Q9HCT0 whole entry, looked up): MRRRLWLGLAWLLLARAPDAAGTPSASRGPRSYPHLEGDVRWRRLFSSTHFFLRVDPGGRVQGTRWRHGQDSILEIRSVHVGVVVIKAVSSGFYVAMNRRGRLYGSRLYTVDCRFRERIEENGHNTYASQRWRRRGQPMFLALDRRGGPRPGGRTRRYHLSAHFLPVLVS
dFosB act-2 – activators of mouse delta FosB homodimer DNA binding; activation, % at 24.9 µM; 2,400 tested, under 10 active; AID 588690; shares compounds with dFosB act-1; purified delta FosB, TAMRA-CDK5 oligo fluorescence polarization; normalised: neutral wells 0, positive control 100;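 active = highest replicate activation at or above 34% and every replicate reaching that threshold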;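 also: higher polarization means more probe DNA bound by delta FosB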
Hits are given with their value; n = inactive; x = no result shown.

SMILES	CFTR F508del cor	S100A4 inh HTS	dFosB act-1	FGF22 binding	dFosB act-2
O=C(NNC(=O)c1ccc(Cl)s1)c1csc(N2CCOCC2)n1	n	n	21	n	n
COc1ccc(COc2cc(-c3cccc(OC)c3)nc3ccc(NC(=O)c4cccnc4)cc23)cc1	n	n	19	n	n
CCN1CCN(C(=O)c2ccc(CN(c3ccccc3)S(=O)(=O)c3ccccc3)cc2)CC1	x	n	n	n	x
O=C(NC(=S)Nc1nc(-c2cccc([N+](=O)[O-])c2)cs1)c1cc(Cl)ccc1Cl	n	n	n	n	x
O=C(Oc1cccc(-n2cnnn2)c1)c1sc2ccccc2c1Cl	x	x	143.4	x	n
CCc1ccc(-c2csc(NC(=O)c3cccnc3)n2)cc1	x	x	n	x	x
COc1cc2c(=O)n(Cc3ccccc3)c(=O)n(CC(=O)NCc3ccco3)c2cc1OC	x	x	31.2	x	n
O=C(CC(NC(=O)c1ccccc1Cl)c1ccccc1)NCCc1ccc(Cl)cc1 (configuration not stated)	x	x	25	x	n
O=C(Nc1ccc2c(c1)C(=O)NC2=O)c1cccc(Cl)c1	n	n	25	n	n
Cc1csc(Nc2nc(N)c(C(=O)Nc3cc(Cl)ccc3F)o2)n1	n	n	19.8	n	n
O=C(NNC(=O)c1cc2ccccc2cc1O)Nc1ccc(F)cc1F	n	n	30	n	n
Cc1cc(C)c2nc(N(CCN(C)C)C(=O)c3ccc4ccccc4c3)sc2c1	n	n	21	n	n
O=C(Nc1cc(F)ccc1F)N[C@H]1C=C[C@@H](CC(=O)N2CCc3ccccc3C2)O[C@H]1CO	n	n	x	n	x
Cc1cccc(Cn2c(=O)n(-c3ccc(CC(=O)NCc4ccco4)cc3)c(=O)c3sccc32)c1	n	n	48.5	n	n
Cc1ccccc1CN1C[C@@H]2C[C@@H](c3cn[nH]c3-c3ccc(F)cc3)N3CCC[C@@]23C1=O	n	n	n	n	x
O=C(CSc1nnc(-c2ccco2)o1)Nc1cccc([N+](=O)[O-])c1	n	n	41	n	n
OCCN1CCN(c2nc(-c3ccccc3O)nc3ccccc23)CC1	n	n	24.1	n	n
CCS(=O)(=O)Nc1ccc(-c2nnc(SCC(=O)c3ccc(NC(C)=O)c(OC)c3)o2)cc1	x	x	34	x	n
COc1ccc(CSCC(=O)N/N=C/c2ccc(OCC(=O)N3CCCCC3)cc2)cc1	n	n	n	n	x
Nc1cc(S(=O)(=O)Nc2ccc(Br)cc2)ccc1Cl	n	n	n	n	x
C[C@H](CO)N1C[C@H](C)[C@@H](CN(C)Cc2ccc(C(=O)O)cc2)Oc2ccc(NC(=O)C3CCCCC3)cc2CC1=O	n	n	x	n	x
Cc1ccc(NC(=O)c2ccc(OC(=O)CCN3C(=O)c4ccccc4C3=O)cc2)cc1	x	x	35.0	x	n
O=C(Nc1ccc2nn(-c3ccc(F)cc3)nc2c1)c1cccnc1	n	n	30	44	n
O=C1N/C(=C\c2ccsc2)C(=O)N1Cc1ccc(F)cc1	n	n	n	n	x
CCOc1cc(/C=N/O)cc(Br)c1OCC	x	x	n	x	x
SMILES	CFTR F508del cor	S100A4 inh HTS	dFosB act-1	FGF22 binding	dFosB act-2
Cc1cccn2c(=O)c(C=Nc3ccc(Cl)cc3)c(NCCO)nc12	x	x	n	x	x
CCCNC(=O)N1CC2(CN(C(=O)Cc3cccnc3)C2)c2c([nH]c3cc(OC)ccc23)[C@H]1CO	n	n	x	x	x
Nc1ncnc2c1ncn2[C@@H]1O[C@H](CO)[C@@H](O)[C@H]1O	n	n	n	n	x
S=c1[nH]nc(-c2cc(-c3ccccc3)n[nH]2)n1/N=C/c1ccccc1	n	n	n	n	x
O=C(Cc1ccccc1)Nc1cccc([N+](=O)[O-])c1	x	n	n	n	x
COc1ccc(-c2nc3cc(C)ccn3c2NCC2CCCO2)cc1OC (configuration not stated)	x	x	n	x	x
CCN(CC)S(=O)(=O)c1ccc(-c2nnc(SCC(=O)Nc3ccc4c(c3)OCO4)o2)cc1	n	n	31	n	n
C[C@H]1CCCCO[C@H](CN(C)S(=O)(=O)c2ccc(Cl)cc2)[C@@H](C)CN([C@@H](C)CO)C(=O)c2cc(NC(=O)CCC(F)(F)F)ccc2O1	n	n	x	n	x
Cc1nc(SCC(=O)NC(C)c2ccccc2)c2oc3ccccc3c2n1 (configuration not stated)	x	x	34.5	x	n
CO[C@@H]1CN(C)C(=O)c2cc(NC(=O)C3CC3)ccc2OC[C@@H](C)N(C)C[C@H]1C	n	n	x	n	x
CC(C)NC(=O)c1c(O)c2ccccc2[nH]c1=O	x	x	n	x	x
